Experimental findings from paper PMC5538437 (Genes & Development, 2017) are described below.

Changes are numbered by the printed parent chain. Names may count otherwise.

To fix the notation:
B1: GYF2 NC*: GYF2 L62D, F67D, I70D; non-canonical mutant (protein, UniProt Q6Y7W6 2-1299, looked up, variant L62D F67D I70D)
GRB10-interacting GYF protein …: AAETQTLNFGPEWLRALSSGGSITSPPLSPALPKYKLADYRYGREEMLALFLKDNKIPSDDLDKEDLPDLQEEPLPPLALVPFTEEEQRNFSMSVNSAAVLRLTGRGGGGTVVGAPRGRSSSRGRGRGRGECGFYQRSFDEVEGVFGRGGGREMHRSQSWEERGDRRFEKPGRKDVGRPNFEEGGPTSVGRKHEFIRSESENWRIFREEQNGEDEDGGWRLAGSRRDGERWRPHSPDGPRSAGWREHMERRRRFEFDFRDRDDERGYRRVRSGSGSIDDDRDSLPEWCLEDAEEEMGTFDSSGAFLSLKKVQKEPIPEEQEMDFRPVDEGEECSDSEGSHNEEAKEPDKTNKKEGEKTDRVGVEASEETPQTSSSSARPGTPSDHQSQEASQFERKDEPKTEQTEKAEEETRMENSLPAKVPSRGDEMVADVQQPLSQIPSDTASPLLILPPPVPNPSPTLRPVETPVVGAPGMGSVSTEPDDEEGLKHLEQQAEKMVAYLQDSALDDERLASKLQEHRAKGVSIPLMHEAMQKWYYKDPQGEIQGPFNNQEMAEWFQAGYFTMSLLVKRACDESFQPLGDIMKMWGRVPFSPGPAPPPHMGELDQERLTRQQELTALYQMQHLQYQQFLIQQQYAQVLAQQQKAALSSQQQQQLALLLQQFQTLKMRISDQNIIPSVTRSVSVPDTGSIWELQPTASQPTVWEGGSVWDLPLDTTTPGPALEQLQQLEKAKAAKLEQERREAEMRAKREEEERKRQEELRRQQEEILRRQQEEERKRREEEELARRKQEEALRRQREQEIALRRQREEEERQQQEEALRRLEERRREEEERRKQEELLRKQEEEAAKWAREEEEAQRRLEENRLRMEEEAARLRHEEEERKRKELEVQRQKELMRQRQQQQEALRRLQQQQQQQQLAQMKLPSSSTWGQQSNTTACQSQATLSLAEIQKLEEERERQLREEQRRQQRELMKALQQQQQQQQQKLSGWGNVSKPSGTTKSLLEIQQEEARQMQKQQQQQQQHQQPNRARNNTHSNLHTSIGNSVWGSINTGPPNQWASDLVSSIWSNADTKNSNMGFWDDAVKEVGPRNSTNKNKNNASLSKSVGVSNRQNKKVEEEEKLLKLFQGVNKAQDGFTQWCEQMLHALNTANNLDVPTFVSFLKEVESPYEVHDYIRAYLGDTSEAKEFAKQFLERRAKQKANQQRQQQQLPQQQQQQPPQQPPQQPQQQDSVWGMNHSTLHSVFQTNQSNNQQSNFEAVQSGKKKKKQKMVRADPSLLGFSVNASSERLNMGEIETLDDY
B2: GYF2 A1*: GYF2 P78D, L79A; auxiliary site 1 mutant (protein, UniProt Q6Y7W6 2-1299, looked up, variant P78D L79A)
GRB10-interacting GYF protein …: B1 GRB10-interacting GYF protein … with D61L, D66F, D69I, P77D, L78A
B3: GYF1 NC*: GYF1 L60D, F65D, V68D; non-canonical mutant (protein, UniProt O75420 1-1035, looked up, variant L60D F65D V68D)
GRB10-interacting GYF protein …: MAAETLNFGPEWLRALSGGGSVASPPPSPAMPKYKLADYRYGREEMLALYVKENKVPEEDQDKEDAADLQDEPLQPLALEPLTEEEQRNFSLSVNSVAVLRLMGKGAGPPLAGTSRGRGSTRSRGRGRGDSCFYQRSIEEGDGAFGRSPREIQRSQSWDDRGERRFEKSARRDGARCGFEEGGAGPRKEHARSDSENWRSLREEQEEEEEGSWRLGAGPRRDGDRWRSASPDGGPRSAGWREHGERRRKFEFDLRGDRGGCGEEEGRGGGGSSHLRRCRAPEGFEEDKDGLPEWCLDDEDEEMGTFDASGAFLPLKKGPKEPIPEEQELDFQGLEEEEEPSEGLEEEGPEAGGKELTPLPPQEEKSSSPSPLPTLGPLWGTNGDGDETAEKEPPAAEDDIRGIQLSPGVGSSAGPPGDLEDDEGLKHLQQEAEKLVASLQDSSLEEEQFTAAMQTQGLRHSAAATALPLSHGAARKWFYKDPQGEIQGPFTTQEMAEWFQAGYFSMSLLVKRGCDEGFQPLGEVIKMWGRVPFAPGPSPPPLLGNMDQERLKKQQELAAAALYQQLQHQQFLQLVSSRQLPQCALREKAALGDLTPPPPPPPQQQQQQLTAFLQQLQALKPPRGGDQNLLPTMSRSLSVPDSGRLWDVHTSASSQSGGEASLWDIPINSSTQGPILEQLQLQHKFQERREVELRAKREEEERKRREEKRRQQQQEEQKRRQEEEELFRRKHVRQQELLLKLLQQQQAVPVPPAPSSPPPLWAGLAKQGLSMKTLLELQLEGERQLHKQPPPREPARAQAPNHRVQLGGLGTAPLNQWVSEAGPLWGGPDKSGGGSSGLGLWEDTPKSGGSLVRGLGLKNSRSSPSLSDSYSHLSGRPIRKKTEEEEKLLKLLQGIPRPQDGFTQWCEQMLHTLSATGSLDVPMAVAILKEVESPYDVHDYIRSCLGDTLEAKEFAKQFLERRAKQKASQQRQQQQEAWLSSASLQTAFQANHSTKLGPGEGSKAKRRALMLHSDPSILGYSLHGSSGEIESVDDY
B4: GYF1 A1*: GYF1 P76D, L77A; auxiliary site 1 mutant (protein, UniProt O75420 1-1035, looked up, variant P76D L77A)
GRB10-interacting GYF protein …: B3 GRB10-interacting GYF protein … with D60L, D65F, D68V, P76D, L77A

In this experiment the test system is 4EHP. Briefly: Pull-down / coimmunoprecipitation with 4EHP in HEK293T cell lysates. It counts as binding, human. The settings on record: HEK293T cells, GFP-tagged protein and V5-SBP-4EHP, Western blot. Put shortly: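 Streptavidin-bead pull-down from RNase A-treated HEK293T lysates of cells expressing V5-SBP-tagged 4EHP or eIF4E (wild type or mutants). Co-bound endogenous GYF2, 4E-T and 4E-BP1 were probed; for 4EHP, co-expressed GFP-4E-BP1 was also probed, with V5-SBP-MBP as negative control. Inputs and bound fractions were analysed by Western blot with anti-V5, anti-GFP, anti-GYF2 and other antibodies, using ECL detection.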
Take “4E-BP1 C: 4E-BP1 Y54A, L59A; canonical motif mutant”: the “interaction with 4EHP in cells, overexpressed binding partner” value (“interaction with 4EHP in cells” below) is recorded as “abolished its interaction with 4EHP”. As to B1, the “interaction with 4EHP in cells” value is listed as “did not affect binding to overexpressed 4EHP in human cells”.

For B2, the “interaction with 4EHP in cells” value is reported as “did not affect binding to overexpressed 4EHP in human cells”. With B3 the entry was “did not affect binding to overexpressed 4EHP in human cells”; with B4, “did not affect binding to overexpressed 4EHP in human cells”.
